Test results: ChEMBL document CHEMBL4017489, “Design, Synthesis, and Evaluation of New Selective NM23-H2 Binders as c-MYC Transcription Inhibitors via Disruption of the NM23-H2/G-Quadruplex Interaction” (J Med Chem, 2017)
Active and inactive are the calls of the source. The calls are words filed in the database; no cut-off is given here.

Experiments:
[1] = system: SiHa; assay: Antitumor activity against human SiHa cells xenografted in BALB/C nude mouse assessed as tumor growth inhibition at 1 mg/kg, ip administered daily after 3 weeks relative to control; type: functional; details: 504 h, read-out: TGI
[2] = system: Mus musculus; assay: Toxicity in BALB/C nude mouse xenografted with human SiHa cells assessed as change in body weight at 1 mg/kg, ip administered daily after 3 weeks; type: organism-based; details: in vivo, 504 h
How it was run: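 SiHa cells implanted in the right armpit of BALB/c nu/nu mice. At approximately 50 mm3, mice randomized (n = 8/group) to vehicle, compound 2.5 or 5.0 mg/kg, or doxorubicin 1.0 mg/kg, given ip daily for 3 weeks. Body weight and signs of pain, distress or discomfort monitored; tumors excised and weighed. Data given as mean ± SEM, t test against vehicle.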

[3] = system: SiHa; assay: Antitumor activity against human SiHa cells xenografted in BALB/C nude mouse assessed as tumor weight at 1 mg/kg, ip administered daily after 3 weeks (reference value: 511.6 mg); type: functional
[4] = target: T1, Nucleoside diphosphate kinase B (Homo sapiens, UniProt P22392); assay: Binding affinity to NM23-H2 (unknown origin) by SPR analysis
T1 sequence (P22392 whole entry): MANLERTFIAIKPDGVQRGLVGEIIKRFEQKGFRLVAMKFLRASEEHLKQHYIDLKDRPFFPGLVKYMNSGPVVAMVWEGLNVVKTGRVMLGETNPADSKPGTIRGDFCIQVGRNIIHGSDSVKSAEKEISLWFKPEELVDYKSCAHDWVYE

[5] = target: T1, Nucleoside diphosphate kinase B; assay: Binding affinity to N-terminal NT-647-NHS labeled NM23-H2 (unknown origin) after 30 mins by MST analysis
How it was run: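 NM23-H2 N-terminally labeled with RED-NHS dye (20 μM protein, 30 min dark, RT), free dye removed; 200 nM labeled protein with compound from 500 μM, 16 twofold steps, 30 min RT in 50 mM Tris-HCl pH 7.4, 150 mM NaCl, 10 mM MgCl2, 0.05% Tween-20; KD at half-plateau.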

[6] = Binding affinity to Htg21 telomeric G-quadruplex DNA (unknown origin) at 40 uM after 30 mins by SPR analysis
[7] = Binding affinity to biotin-labeled 18-mer duplex DNA hairpin (unknown origin) at 40 uM after 30 mins by SPR analysis
[8] = Binding affinity to biotin-labeled Pu22 c-myc G-quadruplex DNA (unknown origin) by SPR analysis
[9] = target: T1, Nucleoside diphosphate kinase B; assay: Binding affinity to NM23-H2 (unknown origin) assessed as ratio of Kd for protein interaction with biotin-labeled Pu22 c-myc G-quadruplex DNA in presence and absence of compound after 1 hr by ELISA
[10] = target: T1, Nucleoside diphosphate kinase B; assay: Binding affinity to NM23-H2 in human SiHa cells assessed as disruption of protein interaction with c-myc G-quadruplex DNA by measuring decrease in c-MYC mRNA level at 2 uM after 9 hrs by RT-PCR analysis; type: cell-based
How it was run: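 SiHa cells treated at 0, 0.5, 1.0, 2.0 μM for 9 h; TRIzol RNA, 1.5 μg reverse-transcribed with oligo(dT); semiquantitative PCR, 30 cycles, 58 °C annealing; bands normalized to β-actin, untreated 100%; three repeats.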

[11] = target: T1, Nucleoside diphosphate kinase B; assay: Binding affinity to NM23-H2 in human SiHa cells assessed as disruption of protein interaction with c-myc G-quadruplex DNA by measuring decrease in c-MYC protein expresson at 2 uM after 48 hrs by Western blot analysis; type: cell-based
How it was run: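 SiHa cells treated 48 h; lysates (30 μg) on 10% SDS-PAGE, nitrocellulose, anti-c-MYC overnight at 4 °C, HRP secondary, chemiluminescence; β-actin internal control; three repeats.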

[12] = target: T1, Nucleoside diphosphate kinase B; assay: Binding affinity to NM23-H2 (unknown origin) up to 40 uM by SPR analysis
[13] = system: SiHa; assay: Antiproliferative activity against human SiHa cells after 48 hrs by MTT assay; type: functional, cell-based

| Kd [4] [µM] | Kd [5] [µM] | Activity [6] | Activity [7] | Kd [8] [µM] | Ratio [9] | Activity [10] | Activity [11] | Activity [12] | Structure (SMILES) | inhibition in vivo at 1 mg/kg [1] [%] | Activity [2] | Activity [3] [mg] | IC50 [13] [µM] |
| --- | --- | --- | --- | --- | --- | --- | --- | --- | --- | --- | --- | --- | --- |
|  |  |  |  |  |  |  |  |  | COc1cccc2c1C(=O)c1c(O)c3c(c(O)c1C2=O)C[C@@](O)(C(=O)CO)C[C@@H]3O[C@H]1C[C@H](N)[C@H](O)[C@H](C)O1 [DOXORUBICIN] | 67.6 | Toxic | 165.9 |  |
| 10.1 | 18.9 | inactive | inactive | 35.8 |  |  |  |  | CC(=O)Oc1ccc(/C=C2\CCn3c2nc2cc(NCCCN(C)C)c(F)cc2c3=O)cc1 |  |  |  |  |
| 10.4 | 24.6 | inactive | inactive |  | 2.3 | Active | Active |  | O=C(CCN1CCCC1)Nc1ccc(/C=C2\CCCn3c2nc2cc(NC(=O)CCN4CCCC4)ccc2c3=O)cc1 |  |  |  |  |
|  | 48.5 | inactive | inactive |  | 2.1 to 2.6 |  |  | inactive | CCN(CC)CCCNc1cc2nc3n(c(=O)c2cc1F)CC/C3=C\c1ccc(N(CC)CC)cc1 |  |  |  |  |
| 7.6 |  |  |  | 3.8 |  |  |  |  | CCN(CC)CCCNC(=O)c1ccc(/C=C2\CCn3c2nc2cc(NCCN4CCCC4)c(F)cc2c3=O)cc1 |  |  |  |  |
| 16.8 | 18.4 | inactive | inactive |  | 2.1 to 2.6 |  |  |  | COc1cc(/C=C2\CCn3c2nc2cc(NCCCN(C)C)c(F)cc2c3=O)cc(OC)c1OC |  |  |  |  |
| 19.8 | 18 | inactive | inactive | 2.7 |  | Active | Active |  | O=C(NCCCN1CCCC1)c1ccc(/C=C2\CCn3c2nc2cc(NCCN4CCCC4)c(F)cc2c3=O)cc1 |  |  |  | 16.4 |
| 12.2 | 7.6 | inactive | inactive |  | > 3 |  |  |  | O=c1c2cc(F)c(NCCN3CCCCC3)cc2nc2n1CC/C2=C\c1ccc(OCc2ccccc2)cc1O |  |  |  |  |
| 13.2 | 16.1 | inactive | inactive |  | > 3 |  |  |  | CN(C)CCCNc1cc2nc3n(c(=O)c2cc1F)CC/C3=C\c1ccc(OCc2ccccc2)c(O)c1 |  |  |  |  |
| 11.5 | 10.8 | inactive | inactive |  | > 3 |  |  |  | O=c1c2cc(F)c(NCCCN3CCCC3)cc2nc2n1CC/C2=C\c1ccc(OCc2ccccc2)cc1O |  |  |  |  |
| 18.4 | 22.3 | inactive | inactive |  | 2.1 to 2.6 |  |  |  | O=c1c2cc(F)c(NCCCN3CCOCC3)cc2nc2n1CC/C2=C\c1ccc(OCc2ccccc2)cc1 |  |  |  |  |
| 4.6 | 3.4 | inactive | inactive |  | > 3 |  |  |  | CCN(CC)CCCNc1cc2nc3n(c(=O)c2cc1F)CC/C3=C\c1ccc(OCc2ccccc2)cc1O |  |  |  |  |
